Measurements taken from PMC7709506 (ESMO Open, 2020).
“Also recorded” adds a separate entry of the source.

Test: Safety and tolerability
Format: in vivo, human
In short: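 Open-label multicentre phase I/IIa trial in adults with advanced or metastatic solid tumours. Part 1 used 3+3 oral capsule escalation at 50–800 mg/day to define DLT and MTD. Part 2 gave tablets. Treatment continued until progression, intolerable AE or study end, with dose decisions by a safety monitoring board. AEs of special interest were monitored. The safety population was all dosed patients, summarised by dose level.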

## Cn1cc(-c2ccc3c(c2)ncn3-c2cc(NS(=O)(=O)C3CC3)cc(-c3ccc(F)cc3F)c2)cn1 [ODM-203]
Capsule 600 mg (n=30)
  Decreased appetite: 9 (30.0) n (%)
  Diarrhoea: 17 (56.7) n (%)
  Dry mouth: 14 (46.7) n (%)
  Dry skin: 1 (3.3) n (%)
  Dysgeusia: 5 (16.7) n (%)
  Epistaxis: 8 (26.7) n (%)
  Fatigue: 10 (33.3) n (%)
  Hyperbilirubinaemia: 10 (33.3) n (%)
  Hyperphosphataemia: 6 (20.0) n (%)
  Hypertension: 5 (16.7) n (%)
  Jaundice: 10 (33.3) n (%)
  Mucosal inflammation: 1 (3.3) n (%)
  Myalgia: 4 (13.3) n (%)
  Nasal dryness: 5 (16.7) n (%)
  Nausea: 4 (13.3) n (%)
  Onycholysis: 6 (20.0) n (%)
  Palmar-plantar eryrthodysaestesia: 11 (36.7) n (%)
  Related AE: 30 (100) n (%)
  Related SAEs: 8 (26.7) n (%)
  Stomatitis: 11 (36.7) n (%)
  Vomiting: 2 (6.7) n (%)
  Weight decreased: 10 (33.3) n (%)
Capsule 800 mg
  patients with a DLT (punctate keratitis): 1 patient
Capsule 800 mg (n=7)
  AE leading to death: 0 n (%)
  AE leading to discontinuation: 3 (42.9) n (%)
  AE leading to dose reduction: 0 n (%)
  AE leading to treatment interruption: 5 (71.4) n (%)
  Alopecia: 5 (71.4) n (%)
  Any AE: 7 (100) n (%)
  Arthralgia: 4 (57.1) n (%)
  Asthenia: 2 (28.6) n (%)
  Blood bilirubin increased: 3 (42.9) n (%)
  Conjugated bilirubin increased: 0 n (%)
  Decreased appetite: 1 (14.3) n (%)
  Diarrhoea: 4 (57.1) n (%)
  Dry skin: 1 (14.3) n (%)
  Dysgeusia: 1 (14.3) n (%)
  Epistaxis: 3 (42.9) n (%)
  Fatigue: 2 (28.6) n (%)
  Hyperbilirubinaemia: 4 (57.1) n (%)
  Hyperphosphataemia: 3 (42.9) n (%)
  Hypertension: 0 n (%)
  Jaundice: 2 (28.6) n (%)
  Mucosal inflammation: 0 n (%)
  Myalgia: 2 (28.6) n (%)
  Nasal dryness: 0 n (%)
  Nausea: 0 n (%)
  Onycholysis: 2 (28.6) n (%)
  Palmar-plantar eryrthodysaestesia: 1 (14.3) n (%)
  Related AE: 7 (100) n (%)
  Related SAEs: 1 (14.3) n (%)
  Stomatitis: 4 (57.1) n (%)
  Vomiting: 0 n (%)
  Weight decreased: 1 (14.3) n (%)
capsule, up to 800 mg once daily
  maximum tolerated dose (MTD): not established; also recorded: not reached
In vivo
  arthralgia grade 3 events: two
  hypertension considered related to study treatment: 14 patients
  hypertension events of grade 3 or higher: three
  myalgia grade 3: two
Of 30 patients treated with 400 mg/day
  increased alanine transaminase levels: three
patients
  Hypertension: 19%
  Myalgia: 16.7%
  back pain: 11.9%
  grade 3 hypertension: 3.6%
  ocular events: 19.0%
patients, N=84
  AEs leading to dose reductions: 10.7%
  AEs leading to treatment interruption: 72.6%
  bilirubin increase-related events: 75%
  diarrhoea (AE related to treatment): 50%
  dry mouth (AE related to treatment): 34.5%
  events resulting in treatment discontinuation: 35.7%
  palmar-plantar eryrthrodysesthesia (AE related to treatment): 35.7%
  stomatitis (AE related to treatment): 40.5%
Share of AEs, all doses
  AEs considered related to the treatment: 70.4%
  AEs grade 1 or 2 in severity: 89.2%
Tablet 200 mg (n=3)
  AE leading to death: 0 n (%)
  AE leading to discontinuation: 0 n (%)
  AE leading to dose reduction: 0 n (%)
  AE leading to treatment interruption: 0 n (%)
  Alopecia: 1 (33.3) n (%)
  Any AE: 3 (100) n (%)
  Arthralgia: 1 (33.3) n (%)
  Asthenia: 0 n (%)
  Blood bilirubin increased: 2 (66.7) n (%)
  Conjugated bilirubin increased: 0 n (%)
  Decreased appetite: 1 (33.3) n (%)
  Diarrhoea: 0 n (%)
  Dry mouth: 1 (33.3) n (%)
  Dry skin: 0 n (%)
  Dysgeusia: 1 (33.3) n (%)
  Epistaxis: 0 n (%)
  Fatigue: 1 (33.3) n (%)
  Hyperbilirubinaemia: 0 n (%)
  Hyperphosphataemia: 0 n (%)
  Hypertension: 1 (33.3) n (%)
  Jaundice: 0 n (%)
  Mucosal inflammation: 0 n (%)
  Myalgia: 1 (33.3) n (%)
  Nasal dryness: 0 n (%)
  Nausea: 0 n (%)
  Onycholysis: 0 n (%)
  Palmar-plantar eryrthodysaestesia: 0 n (%)
  Related AE: 3 (100) n (%)
  Related SAEs: 0 n (%)
  Stomatitis: 1 (33.3) n (%)
  Vomiting: 0 n (%)
  Weight decreased: 0 n (%)
Tablet 300 mg (n=3)
  AE leading to death: 0 n (%)
  AE leading to discontinuation: 0 n (%)
  AE leading to dose reduction: 1 (33.3) n (%)
  AE leading to treatment interruption: 1 (33.3) n (%)
  Alopecia: 1 (33.3) n (%)
  Any AE: 3 (100) n (%)
  Arthralgia: 2 (66.7) n (%)
  Asthenia: 3 (100) n (%)
  Blood bilirubin increased: 0 n (%)
  Conjugated bilirubin increased: 1 (33.3) n (%)
  Decreased appetite: 2 (66.7) n (%)
  Diarrhoea: 1 (33.3) n (%)
  Dry mouth: 1 (33.3) n (%)
  Dry skin: 1 (33.3) n (%)
  Dysgeusia: 1 (33.3) n (%)
  Epistaxis: 1 (33.3) n (%)
  Fatigue: 0 n (%)
  Hyperbilirubinaemia: 1 (33.3) n (%)
  Hyperphosphataemia: 1 (33.3) n (%)
  Hypertension: 0 n (%)
  Jaundice: 1 (33.3) n (%)
  Mucosal inflammation: 1 (33.3) n (%)
  Myalgia: 0 n (%)
  Nasal dryness: 1 (33.3) n (%)
  Nausea: 0 n (%)
  Onycholysis: 0 n (%)
  Palmar-plantar eryrthodysaestesia: 1 (33.3) n (%)
  Related AE: 3 (100) n (%)
  Related SAEs: 1 (33.3) n (%)
  Stomatitis: 0 n (%)
  Vomiting: 1 (33.3) n (%)
  Weight decreased: 2 (66.7) n (%)
Tablet 400 mg (n=30)
  AE leading to death: 5 (16.7) n (%)
  AE leading to discontinuation: 9 (30.0) n (%)
  AE leading to dose reduction: 6 (20.0) n (%)
  AE leading to treatment interruption: 28 (93.3) n (%)
  Alopecia: 10 (33.3) n (%)
  Any AE: 30 (100) n (%)
  Arthralgia: 9 (30.0) n (%)
  Asthenia: 10 (33.3) n (%)
  Blood bilirubin increased: 15 (50.0) n (%)
  Conjugated bilirubin increased: 7 (23.3) n (%)
  Decreased appetite: 11 (36.7) n (%)
  Diarrhoea: 19 (63.3) n (%)
  Dry mouth: 12 (40.0) n (%)
  Dry skin: 7 (23.3 n (%)
  Dysgeusia: 10 (33.3) n (%)
  Epistaxis: 14 (46.7) n (%)
  Fatigue: 9 (30.0) n (%)
  Hyperbilirubinaemia: 11 (36.7) n (%)
  Hyperphosphataemia: 8 (26.7) n (%)
  Hypertension: 8 (26.7) n (%)
  Jaundice: 11 (36.7) n (%)
  Mucosal inflammation: 7 (23.3) n (%)
  Myalgia: 3 (10.0) n (%)
  Nasal dryness: 6 (20.0) n (%)
  Nausea: 7 (23.3) n (%)
  Onycholysis: 3 (10.0) n (%)
  Palmar-plantar eryrthodysaestesia: 15 (50.0) n (%)
  Related AE: 29 (96.7) n (%)
  Related SAEs: 4 (13.3) n (%)
  Stomatitis: 17 (56.7) n (%)
  Vomiting: 5 (16.7) n (%)
  Weight decreased: 5 (16.7) n (%)
